The record followed here is ChEMBL document CHEMBL5236609, “Optimization of 1,2,4-Triazole-3-thiones toward Broad-Spectrum Metallo-β-lactamase Inhibitors Showing Potent Synergistic Activity on VIM- and NDM-1-Producing Clinical Isolates” (J Med Chem, 2022).

Where only a bound is given, the exact number is not on record here.

The nature of test [1]: Inhibition of bacterial VIM-1 (unknown origin) expressed in Escherichia coli EXPRESS BL21(DE3) assessed as inhibition constant by measuring rate of substrate hydrolysis by UV-visible spectrophotometry. Details: species or system Bacteria. In a few lines:
(§1)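 Reporter-substrate assay with purified MBL (1–70 nM final) in 50 mM HEPES pH 7.5 at 30 °C. […] Inhibitor 0.5–1000 μM final. Ki derived from the v0/vi vs [I] slope assuming competitive inhibition, or from a Dixon plot. Ki given when inhibition >70%, otherwise % inhibition at 100 μM. Triplicate.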

The test system of test [2] is Bacteria. The experiment in a line: Inhibition of bacterial IMP-1 (unknown origin) expressed in Escherichia coli EXPRESS BL21(DE3) assessed as inhibition constant by measuring rate of substrate hydrolysis at 100 uM by UV-visible spectrophotometry relative to control. In a few lines: as §1
In test [3] the test system is Bacteria. In words: Inhibition of bacterial NDM-1 (unknown origin) expressed in Escherichia coli EXPRESS BL21(DE3) assessed as inhibition constant by measuring rate of substrate hydrolysis at 100 uM by UV-visible spectrophotometry relative to control. Summed up:
as §1

Test [4] can be described thus: Inhibition of bacterial VIM-4 (unknown origin) expressed in Escherichia coli EXPRESS BL21(DE3) assessed as inhibition constant by measuring rate of substrate hydrolysis by UV-visible spectrophotometry. Details: species or system Bacteria. Summed up: as §1
For test [5], the system named is Bacteria. The experiment in a line: Inhibition of bacterial VIM-2 (unknown origin) expressed in Escherichia coli EXPRESS BL21(DE3) assessed as inhibition constant by measuring rate of substrate hydrolysis at 100 uM by UV-visible spectrophotometry relative to control. Summed up: as §1
Test [6] has as its system Klebsiella pneumoniae. The experiment in a line: Antimicrobial activity against blaVIM-4-producing multidrug-resistant Klebsiella pneumoniae VA-416/02 clinical isolate assessed as meropenem MIC at 32 ug/ml by broth microdilution method (reference value: […] ug/ml). Type of test: functional. As to conditions: dose 32 µg/ml. In a few lines: (§2)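 Inoculum was 5×10^4 CFU/well. Each inhibitor was present at a fixed 32 μg/mL, and MICs were also taken without inhibitor.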

Test [7] can be described thus: Inhibition of bacterial NDM-1 (unknown origin) expressed in Escherichia coli EXPRESS BL21(DE3) assessed as inhibition constant by measuring rate of substrate hydrolysis by UV-visible spectrophotometry. Details: species or system Bacteria. Summed up: as §1
In test [8] the test system is Pseudomonas aeruginosa. In words: Antimicrobial activity against blaVIM-2-producing multidrug-resistant Pseudomonas aeruginosa VA-182/00 clinical isolate assessed as meropenem MIC at 32 ug/ml by broth microdilution method (reference value: 128 ug/ml). The test is classed as functional. As to conditions: dose 32 µg/ml. In a few lines:
as §2

The nature of test [9]: Inhibition of bacterial VIM-2 (unknown origin) expressed in Escherichia coli EXPRESS BL21(DE3) assessed as inhibition constant by measuring rate of substrate hydrolysis by UV-visible spectrophotometry. Also noted: species or system Bacteria. Summed up:
as §1

Test [10] concerns Klebsiella pneumoniae. In words: Antimicrobial activity against blaVIM-1-producing multidrug-resistant Klebsiella pneumoniae K47-25 clinical isolate assessed as meropenem MIC at 32 ug/ml by broth microdilution method (reference value: […] ug/ml). Type of test: functional. As to conditions: dose 32 µg/ml. In a few lines:
as §2

The subject of test [11] is Escherichia coli. The experiment in a line: Antimicrobial activity against blaNDM-1-producing multidrug-resistant Escherichia coli SI-004 clinical isolate assessed as meropenem MIC at 32 ug/ml by broth microdilution method (reference value: 64 ug/ml).

For `O=C(O)[C@H](CCCn1c(-c2ccccc2)n[nH]c1=S)N(Cc1cn[nH]c1)Cc1c[nH]cn1`, the Ki in test [1] turned out to be 4600 nM; in test [4], 2000 nM. In addition, the inhibition stood at 34% in test [2], 37% in test [3] and 53% in test [5].
On to `O=C(O)[C@H](CCCn1c(-c2ccccc2)n[nH]c1=S)N(Cc1cnccn1)Cc1c[nH]cn1`, for which the Ki in [1] turned out to be 3300 nM; in test [7] it was 890 nM; in test [9], 2400 nM; in [4], 1900 nM. Further, the MIC in test [6] worked out at 1 µg/mL; in test [8] it was 128 µg/mL; in test [10] it was 4 µg/mL; in test [11] it was 8 µg/mL. In addition, the inhibition in test [2] was found to be 43%.
Consider `O=C(O)[C@H](CCCn1c(-c2ccccc2)n[nH]c1=S)N(Cc1c[nH]cn1)Cc1ncc[nH]1`, for which the inhibition constant Ki is 450 nM in [1], 2700 nM in test [7], 3300 nM in test [9] and 350 nM in [4]. Also, the minimum inhibitory concentration (MIC) is 0.06 µg/mL in test [6], 8 µg/mL in [8], 0.06 µg/mL in [10] and 0.06 µg/mL in test [11]. The inhibition in test [2] stood at 49%.
In the case of `O=C(O)[C@H](CCCn1c(-c2ccccc2)n[nH]c1=S)N(Cc1c[nH]cn1)Cc1cncs1`, the inhibition constant Ki in [1] came to 2500 nM; in test [7], 13100 nM; in test [9] it was 1100 nM; in test [4], 770 nM. Further, the MIC turned out to be 2 µg/mL in test [6], 128 µg/mL in test [8], 1 µg/mL in test [10] and 32 µg/mL in test [11]. The inhibition in test [2] was 39%.
Take `O=C(O)[C@H](CCCn1c(-c2ccccc2)n[nH]c1=S)N(Cc1cccnc1)Cc1c[nH]cn1`: the Ki in test [1] is 5200 nM; in [7], 34800 nM; in [9], 1800 nM; in [4], 1700 nM. In addition, the MIC is 1 µg/mL in [6], 128 µg/mL in [8], 4 µg/mL in test [10] and 64 µg/mL in test [11]. In addition, in [2], the inhibition was < 30%.
In the case of `Cn1cncc1CN(Cc1c[nH]cn1)[C@@H](CCCn1c(-c2ccccc2)n[nH]c1=S)C(=O)O`, the figures for the inhibition constant Ki in [1], in [9] and in test [4] were 4400 nM, 3200 nM and 3800 nM, respectively. Moreover, the MIC worked out at 4 µg/mL in [6], 128 µg/mL in test [8], 2 µg/mL in test [10] and 32 µg/mL in test [11]. The values for the inhibition in [2] and in test [3] were 50% and 66%, respectively.
Take `O=C(O)[C@H](CCCn1c(C2CCCCC2)n[nH]c1=S)N(Cc1c[nH]cn1)Cc1c[nH]cn1`: the Ki in [1] came to 280 nM; in test [7], 3.5 nM; in test [9], 110 nM; in [4], 90 nM. The MIC in [6] was found to be 0.12 µg/mL; in [8] it was 8 µg/mL; in [10], 0.06 µg/mL; in [11], 0.06 µg/mL. For the same compound, the inhibition in test [2] worked out at 48%.
`S=c1[nH]nc(-c2ccccc2)n1CCCCN(Cc1c[nH]cn1)Cc1c[nH]cn1`: the Ki worked out at 850 nM in [1], 9200 nM in test [7], 1500 nM in test [9] and 900 nM in test [4]. The MIC in [6] is 1 µg/mL; in test [8], 128 µg/mL; in test [10], 4 µg/mL; in test [11] it was 32 µg/mL. In addition, the inhibition in test [2] worked out at 34%.
With `CC(C)(C)OC(=O)NCCCCn1c(-c2ccccc2)n[nH]c1=S`, the inhibition constant (Ki) worked out at 750 nM in test [1] and 3100 nM in test [4]. The inhibition in [2] is < 30%; in [3], 42%; in test [5] it was 53%.
As to `O=C(O)[C@H](CCCn1c(-c2ccccc2)n[nH]c1=S)N(Cc1ccccc1)Cc1c[nH]cn1`, the Ki is 4100 nM in test [1], 2100 nM in test [9] and 1000 nM in test [4]. The MIC was 2 µg/mL in test [6], 128 µg/mL in test [8], 2 µg/mL in [10] and 32 µg/mL in test [11]. In addition, the inhibition in test [2] amounted to 45%; in [3] it was 60%.
Regarding `O=C(O)[C@H](CCCn1c(-c2ccccc2)n[nH]c1=S)N(Cc1c[nH]cn1)Cc1cscn1`, the Ki worked out at 820 nM in [1], 30 nM in test [7], 350 nM in [9] and 350 nM in test [4]. The minimum inhibitory concentration (MIC) in test [6] was 0.06 µg/mL; in test [8], 16 µg/mL; in test [10], 0.12 µg/mL; in test [11] it was 4 µg/mL. Also, in [2], the inhibition is 59%.
In the case of `O=C(O)[C@H](CCCn1c(-c2ccccc2)n[nH]c1=S)N(Cc1cscn1)Cc1cscn1`, the Ki in [1] is 2400 nM; in test [7], 6500 nM; in test [9] it was 2500 nM; in test [4] it was 2000 nM. Moreover, the MIC in test [6] was determined as 1 µg/mL; in test [8] it was 128 µg/mL; in test [10], 1 µg/mL; in test [11], 32 µg/mL. Moreover, the inhibition in [2] was 48%.
As to `O=C(O)[C@H](CCCn1c(-c2ccccc2)n[nH]c1=S)N(Cc1cnccn1)Cc1cnccn1`, the Ki stood at 2500 nM in test [1], 17900 nM in test [7], 1200 nM in test [9] and 630 nM in test [4]. The minimum inhibitory concentration (MIC) in [6] was determined as 2 µg/mL; in test [8] it was 128 µg/mL; in test [10], 4 µg/mL; in test [11], 32 µg/mL. Also, in [2], the inhibition is 51%.
As for `COc1cccc(CN(Cc2cccc(OC)c2OC)[C@@H](CCCn2c(-c3ccccc3)n[nH]c2=S)C(=O)O)c1OC`, the Ki in test [1] stood at 2000 nM; in [9], 760 nM; in [4], 360 nM. For the same compound, the minimal inhibitory concentration (MIC) in test [6] was 4 µg/mL; in test [8], 128 µg/mL; in test [10] it was 2 µg/mL; in [11] it was 64 µg/mL. Further, the inhibition in test [2] was < 30%; in test [3] it was 43%.
Take `O=C(O)[C@H](CCCn1c(-c2ccccc2)n[nH]c1=S)N(Cc1cn[nH]c1)Cc1cn[nH]c1`: the Ki turned out to be 3700 nM in [1], 2500 nM in test [9] and 290 nM in test [4]. The MIC in [6] was determined as 1 µg/mL; in [8] it was 128 µg/mL; in test [10], 2 µg/mL; in test [11], 64 µg/mL. The inhibition in test [2] and in test [3] was < 30% in each case.
Take `O=C(O)[C@H](CCCn1c(Cc2ccccc2)n[nH]c1=S)N(Cc1c[nH]cn1)Cc1c[nH]cn1`: the inhibition constant Ki in test [1] stood at 120 nM; in test [7], 90 nM; in [9], 410 nM; in [4], 120 nM. For the same compound, the MIC in test [6] worked out at 0.03 µg/mL; in [8], 8 µg/mL; in test [10], 0.03 µg/mL; in test [11], 0.06 µg/mL. The inhibition in test [2] was 54%.
Take `O=C(O)[C@H](CCCn1c(-c2ccccc2)n[nH]c1=S)N(Cc1ncc[nH]1)Cc1ncc[nH]1`: the Ki in test [1] was determined as 690 nM; in [7], 20 nM; in [9], 900 nM; in [4] it was 660 nM. The inhibition in [2] was determined as 61%.
Consider `O=C(O)[C@H](CCCn1c(-c2cccc(-c3ccccc3)c2)n[nH]c1=S)N(Cc1c[nH]cn1)Cc1c[nH]cn1`, for which the Ki in test [1] was 130 nM; in [7] it was 13 nM; in [9], 90 nM; in test [4], 70 nM. For the same compound, the MIC stood at 0.03 µg/mL in test [6], 8 µg/mL in [8], 0.03 µg/mL in [10] and 0.06 µg/mL in [11]. In addition, the inhibition in [2] is 69%.
